Experiment [1] relates to Mycobacterium tuberculosis. As to the kind of experiment: Antimycobacterial activity against Mycobacterium tuberculosis H37Rv ATCC 27294 after 3 to 28 days by twofold dilution method. In kind it is functional. Put shortly:
(§1)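 Twofold agar dilution in Middlebrook 7H11 with 10% OADC; plates held at 37 °C for 3 or 28 days. MIC is the lowest concentration giving complete inhibition of visible mycobacterial growth. Rifampin, streptomycin and BM521 served as references.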

For experiment [2], the system named is Mycobacterium tuberculosis. As to the kind of experiment: Antimycobacterial activity against Mycobacterium tuberculosis CIP 103471 after 3 to 28 days by twofold dilution method. In kind it is functional. Put shortly:
as §1

Experiment [3] in a line: Protection index, ratio of CC50 for Mycobacterium tuberculosis infected mouse J774A1 cells to MIC for Mycobacterium tuberculosis H37Rv ATCC 27294. The experiment is classed as functional, J774.A1.
Experiment [4] concerns Mycobacterium tuberculosis. The experiment in a line: Antimycobacterial activity against Mycobacterium tuberculosis H37Rv ATCC 27294 infected in mouse J774A1 cells assessed as reduction of bacterial growth at 1 ug/ml after 6 days relative to untreated control. Also noted: scale not given: the % may be the effect or the level left. In kind it is functional, J774.A1.
Experiment [5] concerns Mycobacterium tuberculosis. As to the kind of experiment: Antimycobacterial activity against Mycobacterium tuberculosis H37Rv ATCC 27294 infected in mouse J774A1 cells assessed as reduction of bacterial growth at 0.5 ug/ml after 6 days relative to untreated control. In kind it is functional, J774.A1. Also noted: scale not given: the % may be the effect or the level left.
For experiment [6], the system named is Mycobacterium tuberculosis. As to the kind of experiment: Antimycobacterial activity against Mycobacterium tuberculosis H37Rv ATCC 27294 infected in mouse J774A1 cells assessed as reduction of bacterial growth at 0.125 ug/ml after 6 days relative to untreated control. In kind it is functional, J774.A1. Also noted: scale not given: the % may be the effect or the level left.

In experiment [7] the test system is Mycobacterium tuberculosis. The experiment in a line: Antimycobacterial activity against Mycobacterium tuberculosis H37Rv ATCC 27294 infected in mouse J774A1 cells assessed as reduction of bacterial growth at 0.25 ug/ml after 6 days relative to untreated control. The experiment is classed as functional, J774.A1. Also noted: scale not given: the % may be the effect or the level left.

Structures are written as SMILES. Converted amounts (≈) assume the structure as drawn.

The term MIC denotes the smallest concentration in the dilution series that meets the test's criterion for growth inhibition.

For the compound `COc1ccc(-c2cc(CN3CCSCC3)c(C)n2-c2ccc(C)cc2)cc1`, the MIC in experiment [1] was 0.25 µg/mL (≈ 0.637 µM); in experiment [2] it was 0.5 µg/mL (≈ 1.27 µM). Also, the PI in experiment [3] was found to be 46.2.

For the compound `CSc1ccc(-n2c(-c3ccc(F)cc3)cc(CN3CCSCC3)c2C)cc1`, the MIC in experiment [1] and in experiment [2] was 1 µg/mL (≈ 2.42 µM) each time. Moreover, the PI in experiment [3] is listed as >128.

For the compound `COc1ccc(-n2c(-c3ccc(C)cc3)cc(CN3CCSCC3)c2C)cc1`, the minimal inhibitory concentration (MIC) was 2 µg/mL (≈ 5.09 µM) in experiment [1] and 1 µg/mL (≈ 2.55 µM) in experiment [2]. In addition, the PI in experiment [3] is reported as 6.57.

Regarding `CCc1ccc(-c2cc(CN3CCSCC3)c(C)n2-c2ccc(OC)cc2)cc1`, the MIC in experiment [1] and in experiment [2] was 0.5 µg/mL (≈ 1.23 µM) each time. The PI in experiment [3] was 36.06.

As to `CCc1ccc(-n2c(-c3ccc(OC)cc3)cc(CN3CCSCC3)c2C)cc1`, the minimal inhibitory concentration (MIC) came to 0.25 µg/mL (≈ 0.615 µM) in experiment [1] and 0.5 µg/mL (≈ 1.23 µM) in experiment [2]. Further, the PI in experiment [3] came to 63.04.

With `CCCc1ccc(-c2cc(CN3CCSCC3)c(C)n2-c2ccc(OC)cc2)cc1`, the values for the MIC in experiment [1] and in experiment [2] were 0.25 µg/mL (≈ 0.594 µM) and 0.5 µg/mL (≈ 1.19 µM), respectively. The PI in experiment [3] was >512.

Take `CCCc1ccc(-n2c(-c3ccc(OC)cc3)cc(CN3CCSCC3)c2C)cc1`: the minimum inhibitory concentration (MIC) in experiment [1] and in experiment [2] was 0.25 µg/mL (≈ 0.594 µM) in each case. Besides, the PI in experiment [3] is reported as 49.12.

`COc1ccc(-n2c(-c3ccc(C(C)C)cc3)cc(CN3CCSCC3)c2C)cc1`: the MIC in experiment [1] and in experiment [2] was 0.5 µg/mL (≈ 1.19 µM) each time. Further, the PI in experiment [3] was 9.76.

For `COc1ccc(-c2cc(CN3CCSCC3)c(C)n2-c2ccc(C(C)C)cc2)cc1`, the minimal inhibitory concentration (MIC) in experiment [1] and in experiment [2] was 0.25 µg/mL (≈ 0.594 µM) each time. Moreover, the PI in experiment [3] is given as 40.88.

As to `CSc1ccc(-n2c(-c3ccc(C)cc3)cc(CN3CCSCC3)c2C)cc1`, the minimum inhibitory concentration (MIC) in experiment [1] and in experiment [2] was 1 µg/mL (≈ 2.45 µM) throughout. In addition, the PI in experiment [3] was determined as 69.06.

With `CSc1ccc(-c2cc(CN3CCSCC3)c(C)n2-c2ccc(C)cc2)cc1`, the minimal inhibitory concentration (MIC) in experiment [1] and in experiment [2] was 0.25 µg/mL (≈ 0.612 µM) throughout. In addition, the PI in experiment [3] was found to be 73.6.

With `CCc1ccc(-c2cc(CN3CCSCC3)c(C)n2-c2ccc(SC)cc2)cc1`, the minimal inhibitory concentration (MIC) is 0.25 µg/mL (≈ 0.591 µM) in experiment [1] and 1 µg/mL (≈ 2.37 µM) in experiment [2]. Also, in experiment [3], the PI was 102.96.

In the case of `CCc1ccc(-n2c(-c3ccc(SC)cc3)cc(CN3CCSCC3)c2C)cc1`, the minimal inhibitory concentration (MIC) in experiment [1] and in experiment [2] was 0.25 µg/mL (≈ 0.591 µM) in each case. Moreover, the PI in experiment [3] came out at 68.72.

In the case of `CCCc1ccc(-c2cc(CN3CCSCC3)c(C)n2-c2ccc(SC)cc2)cc1`, the minimal inhibitory concentration (MIC) in experiment [1] turned out to be 0.25 µg/mL (≈ 0.572 µM); in experiment [2] it was 0.5 µg/mL (≈ 1.14 µM). In addition, the PI in experiment [3] came out at 359.68.

Turning to `CCCc1ccc(-n2c(-c3ccc(SC)cc3)cc(CN3CCSCC3)c2C)cc1`, the results for the minimum inhibitory concentration (MIC) in experiment [1] and in experiment [2] were 0.125 µg/mL (≈ 0.286 µM) and 0.5 µg/mL (≈ 1.14 µM), respectively. For the same compound, the PI in experiment [3] was 202.

`CSc1ccc(-n2c(-c3ccc(C(C)C)cc3)cc(CN3CCSCC3)c2C)cc1`: the minimum inhibitory concentration (MIC) in experiment [1] and in experiment [2] was 0.5 µg/mL (≈ 1.14 µM) in each case. Moreover, the PI in experiment [3] amounted to 229.9.

For `CSc1ccc(-c2cc(CN3CCSCC3)c(C)n2-c2ccc(C(C)C)cc2)cc1`, the minimal inhibitory concentration (MIC) in experiment [1] is 0.125 µg/mL (≈ 0.286 µM); in experiment [2], 0.5 µg/mL (≈ 1.14 µM). Besides, in experiment [3], the PI is 286.24.

On to `Cc1c(CN2CCSCC2)cc(-c2ccccc2C(F)(F)F)n1-c1ccc(F)cc1`, for which the MIC in experiment [1] was > 16 µg/mL.

In the case of `Cc1c(CN2CCSCC2)cc(-c2ccc(F)cc2)n1-c1ccccc1C(F)(F)F`, the MIC in experiment [1] turned out to be 4 µg/mL (≈ 9.21 µM). Also, the PI in experiment [3] turned out to be 0.65.

In experiment [1], `Cc1c(CN2CCSCC2)cc(-c2ccc(C(F)(F)F)cc2)n1-c1ccc(F)cc1` yielded an MIC of 1 µg/mL (≈ 2.3 µM). For the same compound, the PI in experiment [3] amounted to 8.46.

On to `Cc1c(CN2CCSCC2)cc(-c2ccc(F)cc2)n1-c1ccc(C(F)(F)F)cc1`, for which the lowest concentration to inhibit growth in experiment [1] (MIC) was 8 µg/mL (≈ 18.4 µM). Also, the PI in experiment [3] worked out at 0.29.

Consider `COc1ccccc1-c1cc(CN2CCSCC2)c(C)n1-c1ccc(F)cc1`, for which, in experiment [1], the minimum inhibitory concentration (MIC) is > 16 µg/mL.

In the case of `COc1ccccc1-n1c(-c2ccc(F)cc2)cc(CN2CCSCC2)c1C`, in experiment [1], the MIC was > 16 µg/mL.

In the case of `COc1ccc(-c2cc(CN3CCSCC3)c(C)n2-c2ccc(F)cc2)cc1`, in experiment [1], the MIC came to 0.25 µg/mL (≈ 0.63 µM). For the same compound, in experiment [3], the PI is given as >480.

With `COc1ccc(-n2c(-c3ccc(F)cc3)cc(CN3CCSCC3)c2C)cc1`, the minimum inhibitory concentration (MIC) in experiment [1] stood at 4 µg/mL (≈ 10.1 µM). Moreover, the PI in experiment [3] stood at 5.32.

As to `CSc1ccccc1-c1cc(CN2CCSCC2)c(C)n1-c1ccc(F)cc1`, the MIC in experiment [1] and in experiment [2] was 16 µg/mL (≈ 38.8 µM) in each case. For the same compound, in experiment [3], the PI was 1.39.

`CSc1ccccc1-n1c(-c2ccc(F)cc2)cc(CN2CCSCC2)c1C`: the minimal inhibitory concentration (MIC) in experiment [1] and in experiment [2] was 8 µg/mL (≈ 19.4 µM) in each case. In addition, in experiment [3], the PI is 4.2.

As to `CSc1ccc(-c2cc(CN3CCSCC3)c(C)n2-c2ccc(F)cc2)cc1`, the minimal inhibitory concentration (MIC) in experiment [1] was 0.125 µg/mL (≈ 0.303 µM); in experiment [2] it was < 0.125 µg/mL. Besides, the Activity in experiment [4] is given as 99.81%; in experiment [5], 99.72%; in experiment [6], 96.12%; in experiment [7], 99.02%. Further, in experiment [3], the PI was >1000.

As for `Cc1ccc(-c2cc(CN3CCSCC3)c(C)n2-c2ccc(F)cc2)cc1`, the MIC in experiment [1] came to 0.25 µg/mL (≈ 0.657 µM); in experiment [2] it was 0.125 µg/mL (≈ 0.328 µM). For the same compound, in experiment [3], the PI came to 272.16.

In the case of `CO[C@H]1/C=C/O[C@@]2(C)Oc3c(C)c(O)c4c(O)c(c(/C=N/N5CCN(C)CC5)c(O)c4c3C2=O)NC(=O)/C(C)=C\C=C\[C@H](C)[C@H](O)[C@@H](C)[C@@H](O)[C@@H](C)[C@H](OC(C)=O)[C@@H]1C` [RIFAMPIN], the MIC in experiment [1] and in experiment [2] was 0.25 µg/mL (≈ 0.304 µM) each time. Besides, the Activity in experiment [4] is reported as 99.97%; in experiment [5], 99.93%; in experiment [6] it was 96.59%; in experiment [7], 99.83%. Further, in experiment [3], the PI is on record as 828.12.

Turning to `CN[C@@H]1[C@H](O[C@H]2[C@H](O[C@H]3[C@H](O)[C@@H](O)[C@H](N=C(N)N)[C@@H](O)[C@@H]3N=C(N)N)O[C@@H](C)[C@]2(O)C=O)O[C@@H](CO)[C@H](O)[C@H]1O` [STREPTOMYCIN], the minimal inhibitory concentration (MIC) in experiment [1] and in experiment [2] was 0.5 µg/mL (≈ 0.86 µM) each time. In experiment [3], the PI is recorded as >2000.

Values taken from ChEMBL document CHEMBL1275336, “Identification of a novel pyrrole derivative endowed with antimycobacterial activity and protection index comparable to that of the current antitubercular drugs streptomycin and rifampin” (Bioorg Med Chem, 2010).
